Source: ChEMBL document CHEMBL6074625, “Thiazolidine-2,4-dione hybrids as dual alpha-amylase and alpha-glucosidase inhibitors: design, synthesis, in vitro and in vivo anti-diabetic evaluation” (RSC Med Chem, 2024)

Assays:
[1] = system: PANC-1; experiment: Cytotoxicity against human PANC-1 cells assessed as inhibition of cell viability at upto 100 uM incubated for 24 hrs by MTT assay; assay type: toxicity, cell-based; details: panc-1, 24 h
Method in brief: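 PANC-1 cells seeded at 9 × 10³ per well, triplicate, 24 h at 37 °C, 5% CO₂. Treated with 5, 10, 20, 40, 60, 80 and 100 μM for another day. MTT (5 mg mL⁻¹ stock) 3 h at 37 °C, plates centrifuged, formazan dissolved in DMSO 30 min dark, A570. Viability compared by one-way ANOVA with Tukey test.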

[2] = target: alpha-glucosidase (Saccharomyces cerevisiae); experiment: Inhibition of Saccharomyces cerevisiae alpha-glucosidase using 4-nitrophenyl-alpha-D-glucopyranoside as substrate incubated with compound for 15 to 20 min by absorbance based analysis
[3] = system: PANC-1; experiment: Antioxidant activity in human PANC-1 cells assessed as decrease in high glucose induced ROS production by measuring minimum fractional index at 5 uM incubated for 24 hrs by DCFDA-staining based flow cytometry analysis; assay type: functional
Method in brief: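 PANC-1 cells (1 × 10⁵/well) grown 24 h at 37 °C, 5% CO₂, then pre-treated 1 h with 5 μM compound. Exposed to glucose (stated 10 μM) for 23 h. Stained with 10 μM DCFH-DA for 30 min at 37 °C, rinsed, and ROS read by flow cytometry as DCFDA/FITC mean fluorescence intensity.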

[4] = Inhibition of porcine pancreatic alpha-amylase using starch as substrate preincubated for 10 min followed by substrate addition and measured after 20 min by absorbance based analysis; set-up: species or system Sus scrofa
Method in brief: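 Porcine α-amylase (1 U mL⁻¹) pre-incubated with compound 10 min at 25 °C in phosphate buffer pH 6.8. 1% starch added, then 15 min at 37.5 ± 2 °C. Quenched with DNS reagent, heated 70 °C 20 min, diluted with buffer, A540 read, in triplicate. Final concentrations 100–1 μM from DMSO dilutions; IC50 from a linear fit of % inhibition at y = 50.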

[5] = Toxicity against STZ-induced diabetic Wistar rat model assessed as body weight loss at 10 mg/kg, po measured on day 14; assay type: organism-based; details: in vivo, 336 h, time 14 day
Method in brief: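 STZ given on day 1; oral treatment started day 14, with vehicle 0.5% CMC in controls. Six groups: normal, vehicle, STZ, STZ + two test compounds, STZ + pioglitazone. Blood glucose (tail puncture, glucometer) and body weight recorded on days 1, 4, 14 and 35. One-way ANOVA.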

[6] = Toxicity against STZ-induced diabetic Wistar rat model assessed as body weight loss in presence of pioglitazone at 10 mg/kg, po measured on day 14; assay type: organism-based; details: in vivo
[7] = system: Rattus norvegicus; experiment: Antioxidant activity in fasted STZ-induced diabetic Wistar rat model assessed as increase in high glucose induced ROS production in pancreas by measuring minimum fractional index at 10 mg/kg, po administration for 21 days; assay type: functional; details: time 21 day
Method in brief: (§1)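 Rat pancreas mashed through a 70 μm strainer in FACS buffer. Processed by centrifugation (300 × g and 800 × g, 21 °C), 42% Percoll and 5 min RBC lysis. Cells washed, stained with DCFH-DA, and ROS read on a flow cytometer.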

[8] = organism: Rattus norvegicus; experiment: (§2) Anti-diabetic activity in high glucose induced alpha-amylase expression in fasted STZ-induced diabetic Wistar rat model assessed as alpha- glucosidase level in pancreas by measuring minimum fractional index in presence of pioglitazone incubated for 23 hrs and measured after 24 hrs by flow cytometric analysis (reference value: 3063 +/- 149.2); assay type: functional
[9] = organism: Rattus norvegicus; experiment: as §2, with “alpha-amylase” for “alpha- glucosidase”, “2590 + 199.74)” for “3063 +/- 149.2)”; assay type: functional
[10] = system: Rattus norvegicus; experiment: Antioxidant activity in fasted STZ-induced diabetic Wistar rat model assessed as decrease in high glucose induced ROS production in pancreas by measuring minimum fractional index at 10 mg/kg, po administration for 21 days in presence of pioglitazone days and measured on day 35; assay type: functional; details: time 21 day; method in brief: as §1
[11] = system: PANC-1; experiment: (§3) Anti-diabetic activity against high glucose induced human PANC-1 cells assessed as decrease in glucose induced alpha-glucosidase expression by measuring by measuring minimum fractional index at 5 uM incubated for 23 hrs and measured after 24 hrs by flow cytometric analysis (reference value: 4361 +/- 257.83); assay type: functional
[12] = system: PANC-1; experiment: as §3, with “alpha-amylase” for “alpha-glucosidase”, “2887” for “4361”, “95.87)” for “257.83)”; assay type: functional

IC50 [2] [µM] | IC50 [4] [µM] | Structure (SMILES) | Activity [1] | Activity_index [3] | also measured
42.24 | 48.7 | CCOc1cc(/C=C2\SC(=O)N(Cc3cccc([N+](=O)[O-])c3)C2=O)ccc1OS(=O)(=O)c1ccc(C)cc1 | Non-toxic | 957 | 
99.1 | 64.8 | CCOc1cc(/C=C2\SC(=O)N(Cc3cccc([N+](=O)[O-])c3)C2=O)ccc1OCc1cccc([N+](=O)[O-])c1 | Non-toxic | 4225 | 
31.2 | 55.6 | CCOc1cc(/C=C2\SC(=O)N(Cc3cccc([N+](=O)[O-])c3)C2=O)ccc1OCc1ccccc1 | Non-toxic | 898 | 
53.18 | 50.8 | O=C1/C(=C2/SC(=O)N(Cc3cccc([N+](=O)[O-])c3)C2=O)Nc2ccc(Cl)cc21 | Non-toxic | 3063 | 
 |  | CN(N=O)C(=O)N[C@@H]1[C@@H](O)[C@H](O)[C@@H](CO)O[C@@H]1O [STREPTOZOSIN] |  |  | Activity [5]: Toxic; Activity [6]: Toxic; Activity_index [7]: 3762; Activity_index [8]: 720; Activity_index [9]: 230; Activity_index [10]: 221
96.15 | 126 | CCOc1cc(/C=C2\SC(=O)N(Cc3cccc([N+](=O)[O-])c3)C2=O)ccc1OCc1ccc(Cl)cc1 | Non-toxic | 4225 | 
46.51 | 60.1 | CCOc1cc(/C=C2\SC(=O)N(Cc3cccc([N+](=O)[O-])c3)C2=O)ccc1OCc1ccc(F)cc1 | Non-toxic | 2438 | 
68.76 | 61 | O=C1/C(=C2/SC(=O)N(Cc3cccc([N+](=O)[O-])c3)C2=O)Nc2ccc(Br)cc21 | Non-toxic | 2982 | 
 |  | C[C@H]1O[C@H](O[C@H]2[C@H](O)[C@@H](O)[C@@H](O[C@H]3[C@H](O)[C@@H](O)C(O)O[C@@H]3CO)O[C@@H]2CO)[C@H](O)[C@@H](O)[C@@H]1N[C@H]1C=C(CO)[C@@H](O)[C@H](O)[C@H]1O (some centres undefined) [ACARBOSE] |  | 149 | Activity index [11]: 170; Activity index [12]: 114
38.33 | 93.5 | CCOc1cc(/C=C2\SC(=O)N(Cc3cccc([N+](=O)[O-])c3)C2=O)ccc1OCc1ccc([N+](=O)[O-])cc1 | Non-toxic | 676 | 
20.31 | 54.2 | CCOc1cc(/C=C2\SC(=O)N(Cc3cccc([N+](=O)[O-])c3)C2=O)ccc1OCc1ccc(C)cc1 | Non-toxic | 230 | 
58.44 | 44 | O=C1/C(=C2/SC(=O)N(Cc3cccc([N+](=O)[O-])c3)C2=O)Nc2ccccc21 | Non-toxic | 3041 | 
